Where “and” joins values, the source holds several entries; their conditions need not be identical. Equal values may be shown once. Where a SMILES comes first, the peptide text is derived from it. The star is where a group is joined. Cbz = O=C(OCc1ccccc1)*
How the values were obtained:
[1] = tested on: R155H/R155H mouse model of MSP; details: cited from earlier work
[2] = tested on: CRISPR-Cas9 knock-in HeLa cells harboring R155H VCP expressing GFP-TDP-4FL; experiment: Flow cytometry of GFP-TDP-4FL clearance, R155H knock-in HeLa; assay type: cell-based
[3] = tested on: drosophila model of MSP; details: cited from earlier work
[4] = tested on: CRISPR-Cas9 knock-in HeLa cells harboring A232E VCP expressing GFP-TDP-4FL; experiment: Flow cytometry of GFP-TDP-4FL clearance, A232E knock-in HeLa; assay type: cell-based
[5] = tested on: HeLa cells expressing myc-TDP-4FL; experiment: Sequential extraction and immunoblot of soluble and insoluble TDP-4FL; assay type: cell-based
[6] = tested on: HeLa cells expressing TDP-4FL; experiment: Confocal immunofluorescence of intranuclear TDP-4FL inclusion morphology; assay type: cell-based
[7] = tested on: WT HeLa cells expressing GFP-TDP-4FL; experiment: Flow cytometry of GFP-TDP-4FL clearance, wild-type HeLa; assay type: cell-based
[8] = target: WT VCP + Ufd1/Nploc4 (Mus musculus, UniProt Q01853); experiment: Kinase-Glo ATPase assay of recombinant VCP with UFD1/NPLOC4 cofactors; assay type: biochemical; details: for Maximum % Activity (95% CI) / EC50: WT VCP + Ufd1/Nploc4, 50 nM each, 62.5 μM ATP; for EC50: read-out: EC50 (μM) (95% CI)
How it was run: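 50 nM His-tagged recombinant VCP was mixed with 50 nM co-purified UFD1/NPLOC4 complex (1:1 molar) in 25 mM HEPES pH 7.5, 100 mM NaCl, 10 mM MgCl2, 2% DMSO. Added 62.5 µM ATP and a range of activator concentrations, then incubated 1 h at 25°C. ATP remaining was read by Kinase-Glo luminescence after 20 min at room temperature. 3-parameter dose-curve fit with profile-likelihood 95% CI; n=3, 3 technical replicates.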

[9] = target: T1, recombinant WT VCP (Mus musculus, UniProt Q01853); experiment: MESG-PNP; assay type: biochemical; details: for increase in kcat: 25 μM activator compared with DMSO; for kcat (nmol Pi / nmol VCP / s) (95% CI): WT VCP with 25 μM compound
How it was run: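 EnzCheck (MESG-PNP) phosphate-release assay: 50 nM recombinant VCP in ATPase buffer with 2% DMSO, 25 µM compound or DMSO, and various ATP concentrations. Absorbance at 360 nm followed for >15 min at 25°C. Phosphate was quantified from an on-plate standard curve. Initial velocities came from linear fits and were fitted to Michaelis-Menten with asymmetric profile-likelihood 95% CI.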

[10] = target: VCP (E578Q) (Mus musculus, UniProt Q01853, E578Q); experiment: ATPase activity of VCP with D2 Walker B mutation; assay type: biochemical; details: 25 μM activator vs DMSO
[11] = target: T1, recombinant WT VCP; assay type: biochemical; details: for maximal increase of VCP activity / Maximum % Activity (95% CI): WT VCP; for maximal increase of VCP activity: increase over baseline; for Maximum % Activity (95% CI): 50 nM VCP, 62.5 μM ATP, Kinase-Glo; for recombinant WT VCP ATPase activity (in words): luciferase-based Kinase-Glo assay
How it was run: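 Titration of activator concentrations against 50 nM His-tagged recombinant VCP, no cofactors, with 62.5 µM ATP. Buffer: 25 mM HEPES pH 7.5, 100 mM NaCl, 10 mM MgCl2, 2% DMSO. Incubated 1 h at 25°C, then 20 min with Kinase-Glo reagent at room temperature, read by luminescence. Fitted to a 3-parameter dose curve with profile-likelihood 95% CI; n=3 with 3 technical replicates.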

[12] = target: N-ethylmaleimide-sensitive factor (NSF) (Homo sapiens, UniProt P46459); experiment: ATPase activity of recombinant NSF; assay type: biochemical; details: 25 μM activator, 50 nM NSF, 62.5 μM ATP
[13] = target: LD2 (aa442–806) VCP (Homo sapiens, UniProt P55072); experiment: ATPase activity of truncated LD2 VCP; assay type: biochemical; details: 25 μM compound vs DMSO
[14] = tested on: luciferase; experiment: Luciferase counter-screen: Kinase-Glo without recombinant VCP; assay type: biochemical; details: 62.5 μM ATP, increasing compound, no VCP
[15] = target: ND1L (aa1–481) VCP (Homo sapiens, UniProt P55072); experiment: ATPase activity of truncated ND1L VCP; assay type: biochemical; details: 25 μM compound vs DMSO
[16] = tested on: HeLa cells expressing myc-TDP-4FL; experiment: Anti-myc immunoprecipitation of insoluble TDP-4FL, ubiquitin immunoblot; assay type: cell-based; details: MG132 treatment, immunoprecipitation of insoluble fraction
How it was run: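 Sequential extraction: RIPA, then 100,000 x g for 30 min at 4°C, then urea/thiourea/CHAPS buffer. The urea-soluble fraction was diluted in TBST containing 100 mM NEM and 5 mM EDTA and incubated overnight at 4°C with anti-c-Myc magnetic beads. Elution was in Laemmli buffer with 0.5 mM DTT, 10 min at 99°C, followed by immunoblotting with IR-dye detection.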

[17] = tested on: HeLa cells expressing myc-TDP-43; experiment: Immunofluorescence and immunoblot of myc-TDP-43 under proteasome inhibition; assay type: cell-based
How it was run: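 For imaging, cells were fixed in 4% paraformaldehyde, permeabilised with 0.1% Triton X-100, stained with anti-myc and DAPI, and imaged by confocal microscopy. For blots, RIPA-soluble and urea-soluble fractions were separated at 100,000 x g, and 25-40 µg protein was immunoblotted with GAPDH as loading control.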

[18] = CB5083 + CHX 6 hours after 3 hours MG132
[19] = 5μM UP109 + CHX 4 hours after MG132, vs CHX only

VCP (E578Q), sequence (Q01853 whole entry E578Q): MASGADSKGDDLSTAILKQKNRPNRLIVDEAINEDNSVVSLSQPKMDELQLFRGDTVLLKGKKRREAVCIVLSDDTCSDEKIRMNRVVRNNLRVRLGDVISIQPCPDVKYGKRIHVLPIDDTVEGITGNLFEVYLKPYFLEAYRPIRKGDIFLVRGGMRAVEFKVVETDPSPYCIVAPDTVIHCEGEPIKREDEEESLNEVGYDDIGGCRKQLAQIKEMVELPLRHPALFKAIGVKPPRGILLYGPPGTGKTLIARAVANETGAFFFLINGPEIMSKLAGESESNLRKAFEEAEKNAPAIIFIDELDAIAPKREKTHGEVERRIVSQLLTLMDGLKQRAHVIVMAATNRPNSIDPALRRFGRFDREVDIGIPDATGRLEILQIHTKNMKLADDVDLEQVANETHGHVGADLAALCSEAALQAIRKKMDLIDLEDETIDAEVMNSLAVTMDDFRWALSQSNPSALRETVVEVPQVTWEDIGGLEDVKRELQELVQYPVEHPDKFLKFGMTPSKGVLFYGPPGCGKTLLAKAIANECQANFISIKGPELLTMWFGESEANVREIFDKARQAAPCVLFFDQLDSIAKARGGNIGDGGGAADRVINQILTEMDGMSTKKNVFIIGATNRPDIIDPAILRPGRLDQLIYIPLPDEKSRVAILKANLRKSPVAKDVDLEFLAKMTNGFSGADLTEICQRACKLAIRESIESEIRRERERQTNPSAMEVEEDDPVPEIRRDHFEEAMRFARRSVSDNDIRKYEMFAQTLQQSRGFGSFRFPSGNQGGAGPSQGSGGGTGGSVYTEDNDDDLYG
LD2 (aa442–806) VCP, sequence (P55072 442-806): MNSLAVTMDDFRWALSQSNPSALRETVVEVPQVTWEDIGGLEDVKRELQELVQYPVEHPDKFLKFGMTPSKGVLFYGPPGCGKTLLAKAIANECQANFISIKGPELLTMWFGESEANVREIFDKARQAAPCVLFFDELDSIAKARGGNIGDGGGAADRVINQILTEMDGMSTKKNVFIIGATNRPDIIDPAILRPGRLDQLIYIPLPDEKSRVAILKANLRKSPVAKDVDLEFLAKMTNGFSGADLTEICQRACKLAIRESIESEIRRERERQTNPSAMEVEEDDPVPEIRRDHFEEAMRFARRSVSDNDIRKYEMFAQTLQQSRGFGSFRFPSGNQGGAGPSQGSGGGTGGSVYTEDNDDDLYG
T1 sequence (Q01853 whole entry): as the sequence (Q01853 whole entry E578Q) above, with Q578E counted along it
WT VCP + Ufd1/Nploc4, sequence (Q01853 whole entry): as the sequence (Q01853 whole entry E578Q) above, with Q578E counted along it
WT VCP + Ufd1/Nploc4, sequence (Q92890 whole entry partner): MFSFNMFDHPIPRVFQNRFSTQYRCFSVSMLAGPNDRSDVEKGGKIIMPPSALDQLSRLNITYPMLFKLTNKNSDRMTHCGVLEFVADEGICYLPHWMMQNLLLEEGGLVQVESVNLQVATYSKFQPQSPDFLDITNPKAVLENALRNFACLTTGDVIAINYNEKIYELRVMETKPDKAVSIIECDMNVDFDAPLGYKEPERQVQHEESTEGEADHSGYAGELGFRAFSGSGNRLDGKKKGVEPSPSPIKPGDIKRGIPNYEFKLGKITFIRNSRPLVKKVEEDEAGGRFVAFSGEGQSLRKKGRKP
WT VCP + Ufd1/Nploc4, sequence (Q8TAT6 whole entry partner): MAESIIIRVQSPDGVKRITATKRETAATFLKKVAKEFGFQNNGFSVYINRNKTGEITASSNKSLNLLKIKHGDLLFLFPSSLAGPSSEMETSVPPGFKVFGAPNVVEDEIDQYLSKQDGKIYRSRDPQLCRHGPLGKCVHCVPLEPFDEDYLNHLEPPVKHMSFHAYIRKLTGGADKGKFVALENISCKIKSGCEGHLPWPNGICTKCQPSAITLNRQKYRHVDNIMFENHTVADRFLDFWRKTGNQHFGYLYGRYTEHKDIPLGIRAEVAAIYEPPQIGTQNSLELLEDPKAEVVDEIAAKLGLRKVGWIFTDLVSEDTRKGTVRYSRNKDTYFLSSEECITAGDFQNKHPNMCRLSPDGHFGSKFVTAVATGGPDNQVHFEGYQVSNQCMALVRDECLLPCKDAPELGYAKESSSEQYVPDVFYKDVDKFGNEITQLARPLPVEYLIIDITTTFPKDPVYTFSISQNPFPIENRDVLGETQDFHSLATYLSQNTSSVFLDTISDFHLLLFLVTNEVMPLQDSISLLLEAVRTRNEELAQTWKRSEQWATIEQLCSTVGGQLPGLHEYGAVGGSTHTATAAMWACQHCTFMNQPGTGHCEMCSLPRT
N-ethylmaleimide-sensitive factor (NSF), sequence (P46459 whole entry, the tested form may be a part): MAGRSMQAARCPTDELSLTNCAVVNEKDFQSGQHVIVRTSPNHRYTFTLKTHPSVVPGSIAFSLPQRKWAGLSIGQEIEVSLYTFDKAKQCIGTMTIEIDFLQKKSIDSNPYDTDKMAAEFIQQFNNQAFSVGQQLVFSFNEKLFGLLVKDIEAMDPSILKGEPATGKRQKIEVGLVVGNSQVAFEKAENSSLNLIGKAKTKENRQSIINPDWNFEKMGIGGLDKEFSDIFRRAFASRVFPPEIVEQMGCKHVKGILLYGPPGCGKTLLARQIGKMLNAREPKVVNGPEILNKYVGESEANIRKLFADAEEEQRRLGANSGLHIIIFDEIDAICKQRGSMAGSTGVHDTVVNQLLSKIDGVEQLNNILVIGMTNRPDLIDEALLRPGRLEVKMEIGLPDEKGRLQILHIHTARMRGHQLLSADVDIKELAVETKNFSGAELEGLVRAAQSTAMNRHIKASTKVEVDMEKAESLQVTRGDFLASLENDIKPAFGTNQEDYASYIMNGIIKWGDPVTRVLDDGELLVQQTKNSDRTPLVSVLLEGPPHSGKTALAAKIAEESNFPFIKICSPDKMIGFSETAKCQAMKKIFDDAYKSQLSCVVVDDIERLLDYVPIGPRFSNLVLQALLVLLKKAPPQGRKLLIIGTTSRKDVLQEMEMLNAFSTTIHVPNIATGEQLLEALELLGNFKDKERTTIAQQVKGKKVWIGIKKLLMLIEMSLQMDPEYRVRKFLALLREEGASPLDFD
ND1L (aa1–481) VCP, sequence (P55072 1-481): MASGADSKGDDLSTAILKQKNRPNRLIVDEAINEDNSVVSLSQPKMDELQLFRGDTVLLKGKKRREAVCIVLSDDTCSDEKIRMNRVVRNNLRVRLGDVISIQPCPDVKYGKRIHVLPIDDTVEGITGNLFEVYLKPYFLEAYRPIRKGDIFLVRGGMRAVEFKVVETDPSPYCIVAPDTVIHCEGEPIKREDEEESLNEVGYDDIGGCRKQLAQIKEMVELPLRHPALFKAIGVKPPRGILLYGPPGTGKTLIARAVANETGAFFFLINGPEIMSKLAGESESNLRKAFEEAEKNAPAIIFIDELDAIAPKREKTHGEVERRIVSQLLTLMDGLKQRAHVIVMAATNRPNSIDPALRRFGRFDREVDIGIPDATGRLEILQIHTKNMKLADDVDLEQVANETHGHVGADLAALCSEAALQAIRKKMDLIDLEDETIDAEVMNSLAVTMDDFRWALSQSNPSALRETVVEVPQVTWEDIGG

Compound	Maximum % Activity (95% CI) [8]	EC50 [8]	increase in kcat [9]	maximal increase of VCP activity [11]	Maximum % Activity (95% CI) [11]	luciferase activity inhibition [14]	ATPase activity of ND1L construct [15]	kcat (nmol Pi / nmol VCP / s) (95% CI) [9]	ATPase activity of VCP E578Q (inactive D2, active D1) [10]	recombinant WT VCP ATPase activity (in words) [11]	NSF ATPase activity compared to DMSO [12]	ATPase activity of LD2 construct [13]	other results
Cc1cc2c(C(N)=O)cccc2n1-c1nc2c(c(NCc3ccccc3)n1)COCC2 [CB5083]	–	–	–	–	–	–	–	–	–	–	–	–	markers of muscle pathology [1]: improved markers of muscle pathology; integrated fluorescence intensity (GFP-TDP-4FL) [2, 18]: greater integrated fluorescence intensity compared to CHX only treatment; altered mitochondrial morphology caused by VCP variants [3]: reversed; integrated fluorescence intensity (GFP-TDP-4FL) [4, 18]: greater integrated fluorescence intensity compared to CHX only treatment; insoluble TDP-4FL protein [5, 18]: residual amounts of insoluble TDP-4FL protein; soluble TDP-4FL protein [5, 18]: significant decrease in soluble TDP-4FL protein; TDP-4FL aggregate morphology [6, 18]: residual irregularly shaped intranuclear TDP-4FL aggregates; integrated fluorescence intensity (GFP-TDP-4FL) ([7]; WT cells, CB5083 + CHX 6 hours after 3 hours MG132): significantly higher than CHX only treatment
O=C(CSc1nc2ccccc2c(=O)n1NC(=O)c1ccccc1)c1ccc(Cl)cc1 [UP12]	124.6 (119.8, 130.2) %	0.648 µM	about 25%	39%	139.0 (131.9, 149.0) %	did not inhibit luciferase activity	only compound to increase ATPase activity	0.309 nmol Pi / nmol VCP / s and 0.309 (0.269, 0.356) nmol Pi / nmol VCP / s	seemed to increase ATPase activity, though not significantly	significantly increased recombinant WT VCP ATPase activity	No compound significantly increased ATPase activity	significantly increased ATPase activity	–
CC(C)C[C@@H](C=O)NC(=O)[C@H](CC(C)C)NC(=O)[C@H](CC(C)C)NC(=O)OCc1ccccc1 [MG132] (Cbz-Leu-Leu-Leu-aldehyde)	–	–	–	–	–	–	–	–	–	–	–	–	ubiquitination of insoluble myc-TDP-4FL [16]: ubiquitination of TDP-4FL protein; TDP-43 nuclear morphology ([17]; 4μM MG132): formation of coarse nuclear punctae; insoluble TDP-43 protein ([17]; 4μM MG132 for 0, 3, or 6 hours): increase in insoluble TDP-43 protein; soluble TDP-43 protein ([17]; 4μM MG132 for 0, 3, or 6 hours): reduction in soluble TDP-43 protein; insoluble TDP-4FL ([5]; 4μM MG132 for 0, 3, or 6 hours): increase in insoluble TDP-4FL; soluble TDP-4FL ([5]; 4μM MG132 for 0, 3, or 6 hours): decrease in soluble TDP-4FL; TDP-4FL inclusion morphology ([6]; 4μM MG132, 3 or 6 hours): coalesced into larger, irregularly shaped aggregates

Second part, led by results:

Maximum % Activity (95% CI) [8]	EC50 [8]	increase in kcat [9]	maximal increase of VCP activity [11]	Maximum % Activity (95% CI) [11]	luciferase activity inhibition [14]	ATPase activity of ND1L construct [15]	Compound	kcat (nmol Pi / nmol VCP / s) (95% CI) [9]	ATPase activity of VCP E578Q (inactive D2, active D1) [10]	recombinant WT VCP ATPase activity (in words) [11]	NSF ATPase activity compared to DMSO [12]	ATPase activity of LD2 construct [13]	other results
151.8 (144.7, 160.7) %	8.9 µM	more than 50%	104%	204.0 (189.2, 223.3) %	did not inhibit luciferase activity	did not inhibit the ATPase activity	O=C(OCCN(C1=NS(=O)(=O)c2ccccc21)c1ccc(Cl)cc1)c1ccco1 [UP163]	0.366 nmol Pi / nmol VCP / s and 0.366 (0.335, 0.401) nmol Pi / nmol VCP / s	significantly decreased ATPase activity	significantly increased recombinant WT VCP ATPase activity	No compound significantly increased ATPase activity	significantly increased ATPase activity	change in EC50 with UN compared to without UN ([8]; recombinant UN 1:1 molar ratio with VCP): no change in EC50
175.3 (164.6, 188.0) %	13.4 µM	100%	97%	197.4 (189.8, 206.1) %	did not inhibit luciferase activity	did not inhibit the ATPase activity	COCCNC(=O)NC(=O)COC(=O)c1cc([N+](=O)[O-])ccc1Sc1nc(C)cs1 [UP109]	0.489 nmol Pi / nmol VCP / s and 0.489 (0.459, 0.520) nmol Pi / nmol VCP / s	decreased ATPase activity, though less than UP158 and UP163 and not significantly	significantly increased recombinant WT VCP ATPase activity	No compound significantly increased ATPase activity	significantly increased ATPase activity	integrated fluorescence intensity (GFP-TDP-4FL) ([2]; 5μM UP109 + CHX vs CHX only): significantly decreased integrated fluorescence intensity; integrated fluorescence intensity (GFP-TDP-4FL) ([4]; 5μM UP109 + CHX vs CHX only): significantly decreased integrated fluorescence intensity; insoluble TDP-4FL levels [5, 19]: significant decrease in insoluble TDP-4FL levels; soluble TDP-4FL levels [5, 19]: increase in soluble TDP-4FL levels; TDP-4FL aggregate morphology ([6]; 5μM UP109 + CHX 4 hours after MG132): appeared to be smaller and in some cases revert to small anisosomes; integrated fluorescence intensity (GFP-TDP-4FL) ([7]; 5μM UP109 + CHX 4 hours after 17 hours MG132, vs CHX only): significantly decreased; integrated fluorescence intensity (GFP-TDP-4FL) ([7]; 20μM UP109 + CHX 4 hours after 17 hours MG132): further reduced
152.1 (143.2, 164.4) %	14.3 µM	more than 50%	50%	150.3 (146.6, 154.3) %	did not inhibit luciferase activity	did not inhibit the ATPase activity	Clc1ccc2[nH]c3c(N4CCC5(CC4)OCCO5)ncnc3c2c1 [UP158]	0.356 nmol Pi / nmol VCP / s and 0.356 (0.320, 0.396) nmol Pi / nmol VCP / s	significantly decreased ATPase activity	significantly increased recombinant WT VCP ATPase activity	No compound significantly increased ATPase activity	significantly increased ATPase activity	–

Reference: paper PMC10055171 (bioRxiv, 2023)
